tested on: HL-60; assay: Cytotoxicity against human HL60 cells after 72 hrs by MTT assay; format: functional, cell-based; details: HL-60, 72 h
Summary of the method: (§1)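 MTT assay: 1 × 10^4 exponentially growing cells per well incubated 72 h over a range of compound concentrations; MTT 0.5 mg/mL for 4 h at 37 °C, then 10% SDS in 0.05 M HCl overnight at room temperature in the dark; absorbance at 570 nm. Leukemia and SK-MEL-1 lines grown in RPMI 1640, MCF-7 in DMEM, both with 10% heat-inactivated FBS. IC50 given as mean ± SEM of 3–5 independent experiments, each in triplicate.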

Row | SMILES | IC50 [µM]
1 | CC(=O)O[C@H]1C2=C(C(=O)C(O)=C(C(C)C)C2=O)[C@@]2(C)CCCC(C)(C)[C@@H]2[C@@H]1O | 25.4
2 | COc1cc([C@@H]2c3cc4c(cc3[C@@H](O[C@@H]3O[C@@H]5CO[C@@H](C)O[C@H]5[C@H](O)[C@H]3O)[C@H]3COC(=O)[C@H]23)OCO4)cc(OC)c1O [ETOPOSIDE] | 0.5
3 | CC(C)c1c(O)c(O)c2c(c1O)C(=O)C(O)=C1C(C)(C)CCC[C@@]12C | 4.1
4 | CC(=O)O[C@@H]1[C@@H](OC(C)=O)C2=C(C(=O)C(O)=C(C(C)C)C2=O)[C@@]2(C)CCCC(C)(C)[C@H]12 | 15.9
5 | CC(C)C1=C(O)C(=O)C2=C(CC[C@H]3C(C)(C)CCC[C@]23C)C1=O [ROYLEANONE] | > 30
6 | COc1ccc(C(=O)OC/C=C(\C)C[C@@H](O)[C@@]2(C)[C@H](C)CC=C3[C@@H]2CCCC3(C)C)cc1 | > 30
7 | COC(=O)/C=C(\C)C[C@@H](OC(C)=O)[C@@]1(C)[C@H](C)CC=C2[C@@H]1CCCC2(C)C | > 30
8 | CC(=O)OC1=C(C(C)C)C(=O)C2=C(C1=O)[C@@]1(C)CCCC(C)(C)[C@@H]1[C@H](OC(C)=O)[C@H]2OC(C)=O | 9
9 | CC(=O)OC1=C2C(C)(C)CCC[C@]2(C)c2c(cc(C(C)C)c(OC(C)=O)c2OC(C)=O)C1=O | 4.1
10 | C/C(=C\COC(=O)c1ccccc1)C[C@@H](O)[C@@]1(C)[C@H](C)CC=C2[C@@H]1CCCC2(C)C | > 30
11 | CCC(=O)OC1=C(C(C)C)C(=O)C2=C(C1=O)[C@@]1(C)CCCC(C)(C)[C@@H]1[C@H](OC(=O)CC)[C@H]2OC(C)=O | 4.7
12 | COc1c(O)c2c(c(O)c1C(C)C)C(=O)C[C@H]1C(C)=C(C)C(=O)C[C@]21C | > 30
13 | C[C@H]1Cc2c(O)c3c(c(O)c2O1)[C@@]1(C)CCC(=O)C(C)(C)C1=C(O)C3=O [TEUVINCENONE A] | 3.5
14 | CC(=O)O[C@H]1C2=C(C(=O)C(OC(=O)c3ccc([N+](=O)[O-])cc3)=C(C(C)C)C2=O)[C@@]2(C)CCCC(C)(C)[C@@H]2[C@@H]1O | 8.4

tested on: SK-MEL-1; assay: Cytotoxicity against human SK-MEL-1 cells after 72 hrs by MTT assay; format: functional, cell-based; details: SK-MEL-1, 72 h; summary of the method: as §1

Row | SMILES | IC50 [µM]
15 | CC(=O)O[C@H]1C2=C(C(=O)C(O)=C(C(C)C)C2=O)[C@@]2(C)CCCC(C)(C)[C@@H]2[C@@H]1O | 29.1
16 | CC(C)c1c(O)c(O)c2c(c1O)C(=O)C(O)=C1C(C)(C)CCC[C@@]12C | 10
17 | CC(=O)O[C@@H]1[C@@H](OC(C)=O)C2=C(C(=O)C(O)=C(C(C)C)C2=O)[C@@]2(C)CCCC(C)(C)[C@H]12 | 16.2
18 | CC(C)C1=C(O)C(=O)C2=C(CC[C@H]3C(C)(C)CCC[C@]23C)C1=O [ROYLEANONE] | > 30
19 | COc1ccc(C(=O)OC/C=C(\C)C[C@@H](O)[C@@]2(C)[C@H](C)CC=C3[C@@H]2CCCC3(C)C)cc1 | > 30
20 | COC(=O)/C=C(\C)C[C@@H](OC(C)=O)[C@@]1(C)[C@H](C)CC=C2[C@@H]1CCCC2(C)C | > 30
21 | CC(=O)OC1=C(C(C)C)C(=O)C2=C(C1=O)[C@@]1(C)CCCC(C)(C)[C@@H]1[C@H](OC(C)=O)[C@H]2OC(C)=O | 8.1
22 | CC(=O)OC1=C2C(C)(C)CCC[C@]2(C)c2c(cc(C(C)C)c(OC(C)=O)c2OC(C)=O)C1=O | 9.9
23 | C/C(=C\COC(=O)c1ccccc1)C[C@@H](O)[C@@]1(C)[C@H](C)CC=C2[C@@H]1CCCC2(C)C | > 30
24 | CCC(=O)OC1=C(C(C)C)C(=O)C2=C(C1=O)[C@@]1(C)CCCC(C)(C)[C@@H]1[C@H](OC(=O)CC)[C@H]2OC(C)=O | 27.4
25 | COc1c(O)c2c(c(O)c1C(C)C)C(=O)C[C@H]1C(C)=C(C)C(=O)C[C@]21C | > 30
26 | C[C@H]1Cc2c(O)c3c(c(O)c2O1)[C@@]1(C)CCC(=O)C(C)(C)C1=C(O)C3=O [TEUVINCENONE A] | > 30
27 | CC(=O)O[C@H]1C2=C(C(=O)C(OC(=O)c3ccc([N+](=O)[O-])cc3)=C(C(C)C)C2=O)[C@@]2(C)CCCC(C)(C)[C@@H]2[C@@H]1O | 5.7

tested on: MCF7; assay: Cytotoxicity against human MCF7 cells after 72 hrs by MTT assay; format: functional, cell-based; details: MCF7, 72 h; summary of the method: as §1

Row | SMILES | IC50 [µM]
28 | CC(=O)O[C@H]1C2=C(C(=O)C(O)=C(C(C)C)C2=O)[C@@]2(C)CCCC(C)(C)[C@@H]2[C@@H]1O | 6.8
29 | CC(C)c1c(O)c(O)c2c(c1O)C(=O)C(O)=C1C(C)(C)CCC[C@@]12C | 27.5
30 | CC(=O)O[C@@H]1[C@@H](OC(C)=O)C2=C(C(=O)C(O)=C(C(C)C)C2=O)[C@@]2(C)CCCC(C)(C)[C@H]12 | 23.3
31 | CC(C)C1=C(O)C(=O)C2=C(CC[C@H]3C(C)(C)CCC[C@]23C)C1=O [ROYLEANONE] | > 30
32 | COc1ccc(C(=O)OC/C=C(\C)C[C@@H](O)[C@@]2(C)[C@H](C)CC=C3[C@@H]2CCCC3(C)C)cc1 | > 30
33 | COC(=O)/C=C(\C)C[C@@H](OC(C)=O)[C@@]1(C)[C@H](C)CC=C2[C@@H]1CCCC2(C)C | > 30
34 | CC(=O)OC1=C(C(C)C)C(=O)C2=C(C1=O)[C@@]1(C)CCCC(C)(C)[C@@H]1[C@H](OC(C)=O)[C@H]2OC(C)=O | 5.9
35 | CC(=O)OC1=C2C(C)(C)CCC[C@]2(C)c2c(cc(C(C)C)c(OC(C)=O)c2OC(C)=O)C1=O | > 30
36 | C/C(=C\COC(=O)c1ccccc1)C[C@@H](O)[C@@]1(C)[C@H](C)CC=C2[C@@H]1CCCC2(C)C | > 30
37 | CCC(=O)OC1=C(C(C)C)C(=O)C2=C(C1=O)[C@@]1(C)CCCC(C)(C)[C@@H]1[C@H](OC(=O)CC)[C@H]2OC(C)=O | 28.3
38 | COc1c(O)c2c(c(O)c1C(C)C)C(=O)C[C@H]1C(C)=C(C)C(=O)C[C@]21C | > 30
39 | C[C@H]1Cc2c(O)c3c(c(O)c2O1)[C@@]1(C)CCC(=O)C(C)(C)C1=C(O)C3=O [TEUVINCENONE A] | > 30
40 | CC(=O)O[C@H]1C2=C(C(=O)C(OC(=O)c3ccc([N+](=O)[O-])cc3)=C(C(C)C)C2=O)[C@@]2(C)CCCC(C)(C)[C@@H]2[C@@H]1O | 11.4

tested on: U-937; assay: Cytotoxicity against human U937 cells after 72 hrs by MTT assay; format: functional, cell-based; details: U-937, 72 h; summary of the method: as §1

Row | SMILES | IC50 [µM]
41 | CC(=O)O[C@H]1C2=C(C(=O)C(O)=C(C(C)C)C2=O)[C@@]2(C)CCCC(C)(C)[C@@H]2[C@@H]1O | 13.7
42 | COc1cc([C@@H]2c3cc4c(cc3[C@@H](O[C@@H]3O[C@@H]5CO[C@@H](C)O[C@H]5[C@H](O)[C@H]3O)[C@H]3COC(=O)[C@H]23)OCO4)cc(OC)c1O [ETOPOSIDE] | 1.4
43 | CC(C)c1c(O)c(O)c2c(c1O)C(=O)C(O)=C1C(C)(C)CCC[C@@]12C | 4.3
44 | CC(=O)O[C@@H]1[C@@H](OC(C)=O)C2=C(C(=O)C(O)=C(C(C)C)C2=O)[C@@]2(C)CCCC(C)(C)[C@H]12 | 12.1
45 | CC(C)C1=C(O)C(=O)C2=C(CC[C@H]3C(C)(C)CCC[C@]23C)C1=O [ROYLEANONE] | > 30
46 | COc1ccc(C(=O)OC/C=C(\C)C[C@@H](O)[C@@]2(C)[C@H](C)CC=C3[C@@H]2CCCC3(C)C)cc1 | > 30
47 | COC(=O)/C=C(\C)C[C@@H](OC(C)=O)[C@@]1(C)[C@H](C)CC=C2[C@@H]1CCCC2(C)C | > 30
48 | CC(=O)OC1=C(C(C)C)C(=O)C2=C(C1=O)[C@@]1(C)CCCC(C)(C)[C@@H]1[C@H](OC(C)=O)[C@H]2OC(C)=O | 6.4
49 | CC(=O)OC1=C2C(C)(C)CCC[C@]2(C)c2c(cc(C(C)C)c(OC(C)=O)c2OC(C)=O)C1=O | 4.6
50 | C/C(=C\COC(=O)c1ccccc1)C[C@@H](O)[C@@]1(C)[C@H](C)CC=C2[C@@H]1CCCC2(C)C | > 30
51 | CCC(=O)OC1=C(C(C)C)C(=O)C2=C(C1=O)[C@@]1(C)CCCC(C)(C)[C@@H]1[C@H](OC(=O)CC)[C@H]2OC(C)=O | 3.9
52 | COc1c(O)c2c(c(O)c1C(C)C)C(=O)C[C@H]1C(C)=C(C)C(=O)C[C@]21C | > 30
53 | C[C@H]1Cc2c(O)c3c(c(O)c2O1)[C@@]1(C)CCC(=O)C(C)(C)C1=C(O)C3=O [TEUVINCENONE A] | 1.5
54 | CC(=O)O[C@H]1C2=C(C(=O)C(OC(=O)c3ccc([N+](=O)[O-])cc3)=C(C(C)C)C2=O)[C@@]2(C)CCCC(C)(C)[C@@H]2[C@@H]1O | 1.1

tested on: MOLT-3; assay: Cytotoxicity against human MOLT3 cells after 72 hrs by MTT assay; format: functional, cell-based; details: MOLT-3, 72 h; summary of the method: as §1

Row | SMILES | IC50 [µM]
55 | CC(=O)O[C@H]1C2=C(C(=O)C(O)=C(C(C)C)C2=O)[C@@]2(C)CCCC(C)(C)[C@@H]2[C@@H]1O | 12.7
56 | CC(C)c1c(O)c(O)c2c(c1O)C(=O)C(O)=C1C(C)(C)CCC[C@@]12C | 8.8
57 | CC(=O)O[C@@H]1[C@@H](OC(C)=O)C2=C(C(=O)C(O)=C(C(C)C)C2=O)[C@@]2(C)CCCC(C)(C)[C@H]12 | 5.4
58 | CC(C)C1=C(O)C(=O)C2=C(CC[C@H]3C(C)(C)CCC[C@]23C)C1=O [ROYLEANONE] | 13.6
59 | COc1ccc(C(=O)OC/C=C(\C)C[C@@H](O)[C@@]2(C)[C@H](C)CC=C3[C@@H]2CCCC3(C)C)cc1 | > 30
60 | COC(=O)/C=C(\C)C[C@@H](OC(C)=O)[C@@]1(C)[C@H](C)CC=C2[C@@H]1CCCC2(C)C | > 30
61 | CC(=O)OC1=C(C(C)C)C(=O)C2=C(C1=O)[C@@]1(C)CCCC(C)(C)[C@@H]1[C@H](OC(C)=O)[C@H]2OC(C)=O | 3
62 | CC(=O)OC1=C2C(C)(C)CCC[C@]2(C)c2c(cc(C(C)C)c(OC(C)=O)c2OC(C)=O)C1=O | 4.6
63 | C/C(=C\COC(=O)c1ccccc1)C[C@@H](O)[C@@]1(C)[C@H](C)CC=C2[C@@H]1CCCC2(C)C | > 30
64 | CCC(=O)OC1=C(C(C)C)C(=O)C2=C(C1=O)[C@@]1(C)CCCC(C)(C)[C@@H]1[C@H](OC(=O)CC)[C@H]2OC(C)=O | 10.8
65 | COc1c(O)c2c(c(O)c1C(C)C)C(=O)C[C@H]1C(C)=C(C)C(=O)C[C@]21C | > 30
66 | C[C@H]1Cc2c(O)c3c(c(O)c2O1)[C@@]1(C)CCC(=O)C(C)(C)C1=C(O)C3=O [TEUVINCENONE A] | 2.7
67 | CC(=O)O[C@H]1C2=C(C(=O)C(OC(=O)c3ccc([N+](=O)[O-])cc3)=C(C(C)C)C2=O)[C@@]2(C)CCCC(C)(C)[C@@H]2[C@@H]1O | 10

From ChEMBL document CHEMBL2424587, “Antiproliferative activity of abietane diterpenoids against human tumor cells” (J Nat Prod, 2013)
